Source: PubChem (several laboratories)
APP transl inh: APP translation inhibition; inhibition, % at 2 µM; SH-SY5Y APP 5'UTR-luciferase reporter, luminescence; AID 1285; actives 0.82% (n = 190,000);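 active means inhibition above a set limit, derived from the sample mean plus 3 SD, cut at about 45% in these data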
Ba/F3 V617F tox: reduce viability of Ba/F3 cells dependent on JAK2V617F; Ba/F3 EpoR-JAK2V617F viability, ATP luminescence; inhibition, % at 5.6 µM; actives 1.1% (n = 220,000);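 active means inhibition above the campaign mean plus 3 SD over all tested compounds, cut at about 24% in these data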;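 further: cytokine-independent growth of Ba/F3 cells driven by EpoR plus mutant JAK2; 0% = DMSO-treated cells and 100% = JAK inhibitor I control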
BaF3 tox: counter-screen for JAK2V617F inhibitors: parental Ba/F3 viability inhibitors; CellTiter-Glo ATP luminescence; inhibition, % at 5.6 µM; actives 1.1% (n = 220,000);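 active means inhibition above a per-campaign cutoff, the mean inhibition of all tested compounds plus 3 SD, cut at about 27% in these data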;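 further: 0% = DMSO wells and 100% = JAK Inhibitor I control wells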
MT stabilizer: microtubule stabilizers in HeLa cells; HeLa tubulin immunostaining HCS, 24 h; share of cells brighter than vehicle mean+2SD; % tubulin-high responders, % at 10 µM; actives 0.83% (n = 200,000); AID 2205;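 active means plate Z-score above 3 for both tubulin-high and condensed-nucleus cell shares, with cell loss under 80%, at 10 µM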;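 further: anti alpha tubulin signal scored within the nucleus-defined area of each cell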
IEC-6 cytotox: kills IEC-6 intestinal cells in KLF5 counter-screen; actives 0.78% (n = 290,000); IEC-6 cytotoxicity, luminescence viability; inhibition, % at 5 µM;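 further: 0% = plate median of test compound wells and 100% = cytotoxic reference compound wells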
b-catenin transl: modulators of beta-catenin nuclear translocation. HeLa beta-catenin nuclear translocation, immunofluorescence imaging. nuclear translocation activity, % at 5 µM. actives 0.3% (n = 190,000). AID 1665;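 active means nuclear translocation activity above 50% at 5 µM, with a well cell count of 50 or more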;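 further: per-cell ratio of nuclear to cytoplasmic median beta-catenin stain intensity; plate controls were DMSO negative control for no effect and GSK-3 inhibitor IX positive control for full effect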
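Read-out: Nuclear/cytoplasmic beta-catenin signal ratio, % activation | Assay system: Human HeLa cell line | Times: 24 h compound exposure at 37°C, 5% CO2 | Signal: Fluorescence imaging of beta-catenin antibody stain plus DAPI | Dosing: 5 µM primary, 0.02–20 µM confirmation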
BaF3 tox 2: counter-screen for JAK2V617F inhibitors: parental Ba/F3 viability inhibitors; shares compounds with Ba/F3 V617F tox; CellTiter-Glo luminescence; cells kept alive by added IL-3; inhibition, % at 5.6 µM; actives 31% (n = 580);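 active means cell growth inhibition above the hit limit set in the earlier mutant JAK2 cell screen, cut at about 27% in these data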;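 further: plate controls were DMSO-treated cells for no effect and JAK Inhibitor I control wells for full effect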
JAK2V617F confrm: Ba/F3 EpoR-JAK2V617F viability loss, confirmation. shares compounds with Ba/F3 V617F tox. CellTiter-Glo luminescence. inhibition, % at 5.6 µM. actives 66% (n = 580);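 active means mean inhibition above the hit cutoff derived in the earlier primary screen, cut at about 25% in these data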;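 further: 0% = DMSO-treated cells and 100% = JAK inhibitor I control wells; higher means lower luminescence from reduced cell ATP and viability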
IEC-6 tox confirm: IEC-6 cytotoxicity, confirmation assay | shares compounds with IEC-6 cytotox | IEC-6 rat intestinal epithelial viability, luminescence | inhibition, % at 5 µM | actives 63% (n = 1,900) | AID 1907;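 further: 0% = vehicle and 100% = reference cytotoxic drug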
Numbers without * were called inactive; / = no result given. Hits are enriched below; roughly 2.2% of the tested compounds scored in any of these assays. Unless noted, no stated cut-off is given here; in the data, active means inhibition above about 22%; inactive means the rest.

SMILES	APP transl inh	Ba/F3 V617F tox	BaF3 tox	MT stabilizer	IEC-6 cytotox	b-catenin transl	IEC-6 tox confirm	others
O=Cc1ccc(Sc2nnc(-c3ccccc3)o2)c([N+](=O)[O-])c1	-5	4	5	3	-4	/	/
Cc1nn(CCC#N)c(N)c1C1(O)C(=O)Nc2c(Cl)cc(Cl)cc21 (stereo not given)	/	2	1	/	12	1	/
CCOC(=O)N1CCN(C(=O)c2ccccc2-c2ccccc2)CC1	39	53*	47*	32*	40*	50	35*
COc1ccccc1OCC(=O)NN=C(Cc1ccccc1)Cc1ccccc1	9	0	5	1	6	/	/
O=C(NC(=S)NCC1CCCO1)c1ccc(Br)o1 (stereo not given)	-33	-5	-3	4	3	-3	/
CCOC(=O)c1cc(CC)sc1NC(=O)c1ccc(N2CCOCC2)c([N+](=O)[O-])c1	-7	-4	-1	3	1	-3	/
CCCSc1nsc(SCCC)c1C#N	-1	-4	2	2	1	/	/
COC(=O)c1c(NC(=O)c2ccc([N+](=O)[O-])o2)sc2c1CCN(C(C)C)C2	/	/	/	/	96*	/	60*
COc1cccc(/C=N/NC(=O)c2[nH]nc3c2CCc2ccccc2-3)c1	/	29*	-1	/	23*	-4	43*	BaF3 tox 2=44*;JAK2V617F confrm=92*
Cc1[nH]c2ccc(F)cc2c1CCN(Cc1ccncc1)C(=S)Nc1cccc(F)c1	21	27*	25	2	4	0	/	BaF3 tox 2=29*;JAK2V617F confrm=47*
COc1ccc(C2(C(=O)NCCc3ccccc3)CCCC2)cc1OC	/	/	/	/	-8	/	/
COc1ccccc1-c1coc2c(CN3CCOCC3)c(O)ccc2c1=O	/	/	/	/	7	/	/
COc1cc(C(=O)Nc2ccccc2C(=O)Nc2ccccn2)cc(OC)c1OC	/	/	/	/	33*	/	21
CCC/C(C)=N/NC(=O)c1ccccc1O	11	-2	8	3	-4	1	/
NS(=O)(=O)c1ccc(N=Nc2ccc(O)c3ncccc23)cc1	/	/	/	/	46*	/	4
O=c1c(Cl)c(Cl)cnn1Cc1nnc(-c2ccc(Cl)cc2)o1	77*	34*	-8	40	35*	2	17	BaF3 tox 2=66*;JAK2V617F confrm=81*
O=[N+]([O-])c1cc(/C=N/Nc2nc3ccccc3[nH]2)c(O)cc1O	50*	30*	-4	10	2	5	/	BaF3 tox 2=68*;JAK2V617F confrm=81*
COc1ccc(CCC(=O)Nc2cc(Cl)ccc2N2CCN(C)CC2)cc1	-4	33*	1	2	-2	-1	/	BaF3 tox 2=-5;JAK2V617F confrm=2
CC1(C)CC(=O)c2cnc(NC(=O)CCc3ccccc3)nc2C1	14	95*	-1	2	-1	0	/	BaF3 tox 2=-6;JAK2V617F confrm=-8
Cc1ccccc1N1CCN(Cc2c[nH]c3ccccc23)CC1	15	35*	2	3	2	/	/	BaF3 tox 2=-5;JAK2V617F confrm=29*
Cn1nc(CC(=O)N2CCN(c3ccccc3)CC2)c2ccccc2c1=O	-20	4	8	11	11	/	/
CN1CCN(c2ccc([N+](=O)[O-])cc2C(=O)c2ccc(Cl)cc2)CC1	6	-3	4	43*	49*	185*	50*
O=C1CC(c2cc(Br)ccc2F)c2cc3c(cc2N1)CCC3 (stereo not given)	41	-4	4	13	-6	38	/
O=C(Nc1nnc(CCc2ccccc2)s1)c1ccccc1F	/	/	/	/	-3	/	/
Cc1ccc(Nc2nc(N)nc(CN3CCCCCC3)n2)c(C)c1	-4	5	8	3	-2	1	/
SMILES	APP transl inh	Ba/F3 V617F tox	BaF3 tox	MT stabilizer	IEC-6 cytotox	b-catenin transl	IEC-6 tox confirm	others
Cc1ccc2nc(SCC(=O)Nc3cc(C(F)(F)F)ccc3N3CCOCC3)[nH]c2c1	94*	78*	75*	22*	82*	/	60*
COc1cc2c(cc1OC)CN(c1ccc([N+](=O)[O-])cc1Cl)CC2	6	-2	5	2	-1	0	/
CC(=O)Nc1ccc(NC(=O)c2nc(S(=O)(=O)Cc3ccccc3)ncc2Cl)cc1	/	/	/	/	26*	/	1
CCN(CC)S(=O)(=O)c1cccc(-n2c(O)c(C=Nc3ccccc3C(=O)O)c3ccccc3c2=O)c1	/	26*	10	/	17	-1	/	BaF3 tox 2=9;JAK2V617F confrm=55*
CCOC(=O)N1CCC(N2Cc3cccc(C(=O)Nc4ccccc4OC)c3C2=O)CC1	/	/	/	/	1	/	/
Cn1cc([N+](=O)[O-])c(C(=O)Nc2cc(Oc3ccccc3)cc([N+](=O)[O-])c2)n1	97*	26*	2	25	23*	18	19	BaF3 tox 2=32*;JAK2V617F confrm=99*
O=C(NCC1CCCO1)c1ccc2c(c1)C(=O)N(c1cccc([N+](=O)[O-])c1)C2=O (stereo not given)	/	/	/	/	-3	/	/
Cc1ccc(-c2cnc(C3CC3)o2)cc1S(=O)(=O)Nc1ccccc1	/	/	/	/	38*	/	47*
O=C(c1csc2ccccc12)N1CCCCCC1	-6	28*	27	2	-6	-4	/	BaF3 tox 2=26;JAK2V617F confrm=36*
CC(=O)OC[C@H]1O[C@@H](n2ncc(=O)[nH]c2=O)[C@H](OC(C)=O)[C@@H]1OC(C)=O	-7	61*	26	3	39*	/	22*	BaF3 tox 2=53*;JAK2V617F confrm=75*
O=C(NC(NC(=S)N1CCOCC1)C(Cl)(Cl)Cl)c1ccc(Cl)cc1 (stereo not given)	10	30*	-1	2	24*	-4	31*	BaF3 tox 2=31*;JAK2V617F confrm=60*
COc1cccc2sc(Nc3nc(-c4ccccn4)cs3)nc12	84*	51*	53*	24	89*	34	96*
Cc1cc(C(=O)NC2CCCc3c2cnn3-c2ccc(C)c(C)c2)nc(C)n1 (stereo not given)	/	/	/	/	3	/	/
CCc1c(C)c(C#N)c2nc3ccccc3n2c1N(C)C	-6	-4	2	5	-1	-5	/
CCCCN1CC(=O)N2[C@H](c3ccc(Cl)cc3)[C@@H]3C(=O)N(CC)C(=O)[C@@H]3[C@]2(C)C1=O	/	/	/	/	2	/	/
Cc1cc(C(=O)Nc2sc3c(c2C#N)CCC3)no1	-18	1	10	22	-5	/	/
CC(=O)Cc1cc(O)c2ccccc2c1OC(=O)c1ccccc1	-7	28*	-4	5	55*	1	-9	BaF3 tox 2=28*;JAK2V617F confrm=41*
CS(=O)(=O)c1ncc(Cl)c(C(=O)Nc2ccc3ccccc3c2)n1	96*	83*	52*	2	24*	0	21
CCN(CC(=O)Nc1ccc(NC(C)=O)cc1)C(=O)C1COc2ccccc2O1 (stereo not given)	/	/	/	/	-3	/	/
Cc1cc2nc(C3CCN(Cc4nnnn4Cc4ccccc4)CC3)[nH]c2cc1C	40	72*	68*	2	72*	0	52*
COc1ccc(/C=N/NC(=O)c2cccnc2)cc1COc1ccc([N+](=O)[O-])c(C)c1	/	25*	18	/	45*	82*	43*	BaF3 tox 2=47*;JAK2V617F confrm=93*
COc1ccc(/C(C)=N/OC/C(O)=C(\C#N)c2nc3ccccc3[nH]2)c(OC)c1	5	1	5	2	-7	-3	/
O=C1OC(/C(=C\Nc2ccc(F)cc2F)[N+](=O)[O-])c2ccccc21 (stereo not given)	5	1	3	6	-2	0	/
COCCN(CC(=O)NCC1CCCO1)C(=O)CCC(=O)Nc1cc(C)ccn1 (stereo not given)	13	0	3	3	-3	1	/
O=C1c2ccc3c4c(ccc(c24)C(=O)N1CCCCO)C(=O)N(CCCCO)C3=O	28	32*	13	3	29*	0	37*	BaF3 tox 2=79*;JAK2V617F confrm=91*
O=C(Nc1ccc(C(=O)N2CCN(c3ccccc3)CC2)cc1)C1=CSCCO1	/	/	/	/	1	/	/
COc1ccc(CCNS(=O)(=O)c2ccc(N3CCCC3=O)cc2)cc1	-5	-3	3	3	-2	/	/
